The record followed here is ChEMBL document CHEMBL1152759, “Design, synthesis, and biological evaluation of novel quinoline derivatives as HIV-1 Tat-TAR interaction inhibitors” (Bioorg Med Chem, 2009).

For data set [1], the system named is Simian immunodeficiency virus. Kind of data set: Antiviral activity against SIV in human CEM cells assessed as protection against virus-induced cytopathogenicity. In kind it is functional, organism-based. The following applies: CCRF-CEM. Summed up:
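SIV syncytium assay: CEM174 cells at 2 × 10^5 cells/ml infected with 100 TCID50 SIV per well, given dilutions of compound; 5 days at 37 °C, 5% CO2, humidified air. Giant (syncytium) cell formation scored microscopically. EC50 = concentration protecting cells from SIV cytopathogenicity by 50%.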
A general note: Protection from cytopathic effect is a common read-out in antiviral testing.

A short description of data set [2]: Selectivity index, ratio of TC50 for human CEM cells to EC50 for SIV in human CEM cells.
Data set [3] is described as follows: Cytotoxicity against human CEM cells. In kind it is cell-based. The settings on record: CEM (CCRF-CEM) cells, read-out: TC50 (the source's name). The gist of the method: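 Uninfected CEM cells exposed to compound dilutions; TC50 is the concentration giving 50% inhibition of cell proliferation.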
The subject of data set [4] is Nucleic Acid. Kind of data set: Inhibition of HIV1 Tat-TAR RNA interaction-mediated transactivation in human 293T cells assessed as CAT gene expression at 30 uM after 24 hrs by ELISA; values are per cent of control. The settings on record: Human immunodeficiency virus 1. (In an ELISA, binding on a coated surface is turned into a signal by an enzyme label.)

The structures appear in SMILES notation.

The EC50 is the concentration needed to bring the measured effect to its halfway point. As for `COC(=O)[C@H](CO)NC(=O)c1cnc2ccc(Cl)cc2c1Cl`, in data set [1], the EC50 stood at 12 µM. For the same molecule, the Ratio in data set [2] was >8.3. Also, in data set [3], the CC50 was > 100 µM.
For `COC(=O)[C@H](CO)NC(=O)c1cnc2c(F)cc(F)cc2c1Cl`, the EC50 in data set [1] is 8.8 µM. In data set [2], the Ratio is on record as >11. Besides, the CC50 in data set [3] is > 100 µM.
`O=C(NCCO)c1cnc2ccccc2c1Cl`: the EC50 in data set [1] worked out at 2.7 µM. For the same molecule, in data set [2], the Ratio was >37. In data set [3], the CC50 was > 100 µM.
With `COC(=O)[C@H](CO)NC(=O)c1cnc2c(Cl)cccc2c1Cl`, in data set [1], the EC50 was determined as 6.7 µM. In addition, the Ratio in data set [2] is reported as >15. For the same molecule, in data set [3], the CC50 was > 100 µM.
Take `COC(=O)[C@H](CO)NC(=O)c1cnc2c(C)cccc2c1Cl`: the EC50 in data set [1] worked out at 2.8 µM. In data set [2], the Ratio is reported as >36. Further, in data set [3], the CC50 is > 100 µM.
In the case of `COC(=O)[C@H](C)NC(=O)c1cnc2ccccc2c1Cl`, the EC50 in data set [1] was determined as 5.7 µM. The Ratio in data set [2] was 14. In data set [3], the CC50 came out at 81.3 µM.
For the molecule `O=C(NCCO)c1cn(CCO)c2ccccc2c1=O`, the EC50 in data set [1] was 7.3 µM. Besides, the Ratio in data set [2] is listed as >13. Also, the CC50 in data set [3] is > 100 µM.
Regarding `O=C(NCCO)c1cn(Cc2ccccc2)c2ccccc2c1=O`, the EC50 in data set [1] is 6 µM. Further, the Ratio in data set [2] is given as >16. For the same molecule, in data set [4], the level, % of control was found to be 63.9%. Further, the CC50 in data set [3] was > 100 µM.
Take `O=C(NCCCO)c1cnc2ccccc2c1Cl`: in data set [1], the EC50 is 6.6 µM. In addition, in data set [2], the Ratio is recorded as >15. For the same molecule, the CC50 in data set [3] was > 100 µM.
As to `COC(=O)[C@H](CSC)NC(=O)c1cnc2ccccc2c1Cl`, in data set [1], the EC50 is 2.9 µM. Moreover, the Ratio in data set [2] is 22. In data set [3], the CC50 is 68.4 µM.
With `COC(=O)[C@H](CO)NC(=O)c1cnc2cc(C)ccc2c1Cl`, the EC50 in data set [1] was 4.7 µM. Further, the Ratio in data set [2] is 13. Further, the level, % of control in data set [4] amounted to 53.3%. In data set [3], the CC50 was found to be 59.6 µM.
In the case of `COC(=O)[C@H](CO)NC(=O)c1cnc2ccc(F)cc2c1Cl`, the EC50 in data set [1] turned out to be 5.8 µM. Further, the Ratio in data set [2] is on record as >17. Further, in data set [3], the CC50 is > 100 µM.
For `O=C(NCCO)c1c[nH]c2ccc(Cl)cc2c1=O` the same measures were 5.1 µM, >19 and > 100 µM.
For `COC(=O)[C@@H](NC(=O)c1cnc2ccccc2c1Cl)[C@@H](C)O`, the EC50 in data set [1] was found to be 7 µM. The Ratio in data set [2] is >14. The level, % of control in data set [4] was found to be 82.4%. For the same molecule, the CC50 in data set [3] is > 100 µM.
For the molecule `O=C(NCCO)c1c[nH]c2ccc(Oc3ccccc3)cc2c1=O`, the concentration for a half-maximal effect (EC50) in data set [1] was found to be 4.9 µM. The Ratio in data set [2] is on record as >20. Further, the CC50 in data set [3] is > 100 µM.
Take `O=C(NCCO)c1c[nH]c2ccccc2c1=O`: the EC50 in data set [1] was 3.7 µM. In addition, the Ratio in data set [2] is on record as >27. For the same molecule, in data set [3], the CC50 was > 100 µM.
As for `COC(=O)[C@H](CC(C)C)NC(=O)c1cnc2ccccc2c1Cl`, the EC50 in data set [1] turned out to be 9.4 µM. The Ratio in data set [2] is reported as 5.2. In data set [3], the CC50 is 49.1 µM.
As to `COC(=O)[C@@H](NC(=O)c1cnc2cc(C)ccc2c1Cl)[C@@H](C)O`, the EC50 in data set [1] came out at 13 µM. In data set [2], the Ratio is >14. In addition, the level, % of control in data set [4] came out at 92.7%. Moreover, in data set [3], the CC50 is > 100 µM.
For the molecule `O=C(NCCO)c1cn(Cc2ccc(F)cc2)c2ccccc2c1=O`, in data set [1], the EC50 turned out to be 6.9 µM. Moreover, in data set [2], the Ratio is listed as >14. Moreover, in data set [3], the CC50 is > 100 µM.
Regarding `COC(=O)C[C@H](NC(=O)c1cnc2ccccc2c1Cl)C(=O)OC`, the level, % of control in data set [4] is 58.7%.
With `CC[C@H](C)[C@H](NC(=O)c1cnc2ccccc2c1Cl)C(=O)OC`, the EC50 in data set [1] turned out to be 1.3 µM. The Ratio in data set [2] was determined as 17. Moreover, the CC50 in data set [3] was 23.3 µM.
As for `CC(C)C[C@@H](CO)NC(=O)c1cnc2ccccc2c1Cl`, the EC50 in data set [1] worked out at 7.9 µM. Further, in data set [2], the Ratio was >12. In addition, the level, % of control in data set [4] amounted to 71.9%. In data set [3], the CC50 was > 100 µM.
For `COC(=O)[C@H](Cc1c[nH]c2ccccc12)NC(=O)c1cnc2ccccc2c1Cl`, in data set [1], the EC50 turned out to be 10 µM. Besides, in data set [2], the Ratio is on record as >19. For the same molecule, the CC50 in data set [3] is > 100 µM.
Consider `COC(=O)[C@@H](NC(=O)c1cnc2ccccc2c1Cl)C(C)C`, for which the EC50 in data set [1] is 5.6 µM. Besides, in data set [2], the Ratio turned out to be 3.1. Also, the CC50 in data set [3] is 17.6 µM.
For `COC(=O)[C@H](CO)NC(=O)c1cnc2cc(Cl)ccc2c1Cl`, the EC50 in data set [1] was 8.2 µM. In addition, the Ratio in data set [2] is >12. Moreover, in data set [3], the CC50 is > 100 µM.
For the molecule `C[C@@H](CO)NC(=O)c1cnc2ccccc2c1Cl`, the EC50 in data set [1] stood at 7 µM. Also, the Ratio in data set [2] is reported as >14. The CC50 in data set [3] is > 100 µM.
With `COC(=O)[C@H](CO)NC(=O)c1cnc2ccc(C)cc2c1Cl`, the EC50 in data set [1] was determined as 11.6 µM. For the same molecule, the Ratio in data set [2] was >8.6. Moreover, the CC50 in data set [3] is > 100 µM.
For `COC(=O)[C@H](CO)NC(=O)c1cnc2ccccc2c1Cl`, the EC50 in data set [1] was 1.1 µM. The Ratio in data set [2] is >90. The level, % of control in data set [4] came out at 59.6%. In data set [3], the CC50 was > 100 µM.
For `O=C(N[C@H](CO)Cc1ccccc1)c1cnc2ccccc2c1Cl`, the 50% effective concentration (EC50) in data set [1] turned out to be 4 µM. In addition, the Ratio in data set [2] is reported as >25. Moreover, in data set [3], the CC50 is > 100 µM.
On to `Cn1cc(C(=O)NCCO)c(=O)c2ccccc21`, for which the EC50 in data set [1] was 8.7 µM. For the same molecule, in data set [2], the Ratio is reported as >11. In data set [4], the level, % of control turned out to be 44.2%. Further, the CC50 in data set [3] is > 100 µM.
`COC(=O)[C@H](Cc1ccccc1)NC(=O)c1cnc2ccccc2c1Cl`: the EC50 in data set [1] stood at 7.9 µM. Further, in data set [2], the Ratio was >13. The CC50 in data set [3] is > 100 µM.
For the molecule `CCOC(=O)[C@H](CO)NC(=O)c1cnc2ccccc2c1Cl`, in data set [1], the EC50 worked out at 4.7 µM. The Ratio in data set [2] is >21. For the same molecule, the CC50 in data set [3] is > 100 µM.
`COC(=O)CNC(=O)c1cnc2ccccc2c1Cl`: in data set [1], the EC50 was 5.4 µM. Further, the Ratio in data set [2] is listed as >18. Also, the level, % of control in data set [4] was 79%. Also, in data set [3], the CC50 is > 100 µM.
